{"data": "Measurements collected from several papers", "SLC22A2": "Solute carrier family 22 member 2 (SLC22A2, Homo sapiens, UniProt O15244)", "CNR2": "Cannabinoid receptor 2 (CNR2, Homo sapiens, UniProt P34972)", "MMP2": "72 kDa type IV collagenase (MMP2, Homo sapiens, UniProt P08253)", "ADRB2": "Beta-2 adrenergic receptor (ADRB2, Homo sapiens, UniProt P07550)", "note": "Compare with care: the assays were run in different laboratories."}
{"Structure (SMILES)": "COc1ccc2nc(/N=C3/NC(=O)C(=Cc4ccc(Cl)cc4)S3)sc2c1", "target": "Aldo-keto reductase family 1 member B1 (Akr1b1, Rattus norvegicus, UniProt P07943)", "assay": "enzyme activity, inhibitor, absorbance", "setting": "pH 6.2", "IC50 [µM]": 3.99}
{"Structure (SMILES)": "CCS(=O)(=O)N1CC(CC#N)(n2cc(-c3ncnc4[nH]ccc34)cn2)C1", "target": "SLC22A2", "assay": "transporter uptake, inhibitor, radiometric", "setting": "2 min", "IC50 [µM]": 11.6}
{"Structure (SMILES)": "Cc1cnc(-c2ccc(-c3ccc(NC(=O)Nc4c(F)cc(F)cc4F)cc3F)c3c2C(=O)NC3)[nH]1", "target": "Epithelial discoidin domain-containing receptor 1 (DDR1, Homo sapiens, UniProt Q08345)", "assay": "enzyme activity, inhibitor", "IC50 [µM]": 0.0538}
{"Structure (SMILES)": "CCCC[C@H](NC(=O)[C@H](C)c1c(C)[nH]c2ccc(O)cc12)c1ncc(-c2cc3ccccc3nc2OC)[nH]1", "target": "Polyamine deacetylase HDAC10 (HDAC10, Homo sapiens, UniProt Q969S8)", "assay": "enzyme activity, inhibitor", "IC50 [µM]": 0.43}
{"Structure (SMILES)": "Cc1c(C(=O)NN2CCCCC2)nc(-c2ccc(Cl)cc2Cl)n1-c1ccc(OS(=O)(=O)CCC(F)(F)F)cc1", "target": "CNR2", "assay": "GTPγS binding, antagonist", "setting": "cell membranes", "IC50 [µM]": 0.288}
{"Structure (SMILES)": "Cc1noc(-c2cc3cc(-c4nc(C(=O)NCc5ccc(=O)[nH]c5)[nH]c4C)ccc3[nH]2)n1", "target": "MMP2", "assay": "enzyme activity, inhibitor", "IC50 [µM]": "> 24"}
{"Structure (SMILES)": "CCCN(CCC)CCc1cccc2c1CC(=O)N2", "target": "ADRB2", "assay": "ligand displacement, radioligand", "setting": "cell membranes", "IC50 [µM]": 200}
{"Structure (SMILES)": "CC(C)(C)OC(=O)NCC#Cc1ccc2c(c1)C=C([N+](=O)[O-])C(C(F)(F)F)O2 (stereo not shown)", "target": "P2Y purinoceptor 6 (P2RY6, Homo sapiens, UniProt Q15077)", "assay": "calcium signal, antagonist", "IC50 [µM]": "~1"}
{"Structure (SMILES)": "COc1cccc2sc(N(CCN(C)C)C(=O)c3ccc4c(c3)CCCC4)nc12", "target": "Short transient receptor potential channel 6 (Trpc6, Mus musculus, UniProt Q61143)", "assay": "calcium signal, fluorescence", "IC50 [µM]": 4.2}
{"Structure (SMILES)": "CN(CCC(=O)O)C(=O)c1ccc2c(c1)CC[C@@H]1[C@@H]2CC[C@]2(C)C(c3cncc(F)c3)=CC[C@@H]12", "target": "Ileal sodium/bile acid cotransporter (SLC10A2, Homo sapiens, UniProt Q12908)", "assay": "transporter uptake, inhibitor", "IC50 [µM]": 49}
{"Structure (SMILES)": "O=C(O)C(=O)CC(=O)c1cccc(N(Cc2ccccc2)Cc2ccccc2)c1", "target": "Dual specificity protein phosphatase 3 (DUSP3, Homo sapiens, UniProt P51452)", "assay": "enzyme activity, inhibitor, absorbance", "setting": "pH 7", "IC50 [µM]": 113}
{"Structure (SMILES)": "O=C(OCc1ccccc1)c1ccc(O)cc1", "target": "Histone-lysine N-methyltransferase SETD7 (SETD7, Homo sapiens, UniProt Q8WTS6)", "assay": "enzyme activity, inhibitor", "IC50 [µM]": "> 333"}
{"Structure (SMILES)": "CN/C(=N/CCSCc1nc[nH]c1C)NC#N", "target": "SLC22A2", "assay": "transporter uptake, inhibitor", "test system": "MDCK-II", "IC50 [µM]": 17}
{"Structure (SMILES)": "Cc1c(C(=O)N[C@@H]2CCCC[C@@H]2O)nc(-c2ccc(Cl)cc2Cl)n1-c1ccc(OS(=O)(=O)CCC(F)(F)F)cc1 (single isomer, unassigned)", "target": "CNR2", "assay": "GTPγS binding, antagonist", "setting": "cell membranes", "IC50 [µM]": 0.44}
{"Structure (SMILES)": "COc1c(OCC2CCCC2)cc2c(c1C=O)CC(O)OC2=O (stereo not shown)", "target": "Receptor-type tyrosine-protein phosphatase S (PTPRS, Homo sapiens, UniProt Q13332)", "assay": "enzyme activity, inhibitor, absorbance", "IC50 [µM]": "0.6 to 0.7"}
{"Structure (SMILES)": "CCCN(CCCCOCCOCCOCCOCC(=O)N[C@H](C(=O)N1C[C@H](O)C[C@H]1C(=O)NCc1ccc(-c2scnc2C)cc1)C(C)(C)C)C[C@@H](C)NC(=O)c1ccc(-c2noc(C(F)(F)F)n2)cc1", "target": "Histone deacetylase 7 (HDAC7, Homo sapiens, UniProt Q8WUI4)", "assay": "enzyme activity, inhibitor, fluorescence", "IC50 [µM]": 0.13}
{"Structure (SMILES)": "NC(=O)c1ccc[n+]([C@@H]2O[C@H](COP(=O)([O-])OP(=O)(O)OC[C@H]3O[C@@H](n4cnc5c(N)ncnc54)[C@H](O)[C@@H]3O)[C@@H](O)[C@H]2O)c1", "target": "Protein mono-ADP-ribosyltransferase PARP6 (PARP6, Homo sapiens, UniProt Q2NL67)", "assay": "enzyme activity, inhibitor", "IC50 [µM]": 87}
{"Structure (SMILES)": "Cn1cc(-c2cc3cc(-c4cc(C(=O)NCc5ccc(C(=O)O)cc5)nn4C)ccc3[nH]2)cn1", "target": "MMP2", "assay": "enzyme activity, inhibitor", "IC50 [µM]": "> 20"}
{"Structure (SMILES)": "CN1C2CCCC1CC(NC(=O)c1nn(C)c3ccccc13)C2 (stereo not shown)", "target": "ADRB2", "assay": "ligand displacement, radioligand", "setting": "cell membranes", "IC50 [µM]": 42.1}
